Calls of active or inactive are those of the source. The rule behind the calls is not given here.
What was measured:
Format in all cases: cell-based
[1] = target: T1, Paired amphipathic helix protein Sin3a (Homo sapiens) (UniProt Q96ST3); test: Induction of SIN3A degradation in human HCT-116 cells assessed as reduction in SIN3A abundance by measuring remaining activity at 2.5 uM measured after 24 hrs by Western blot analysis (reference value: 100%)
T1 sequence (whole entry): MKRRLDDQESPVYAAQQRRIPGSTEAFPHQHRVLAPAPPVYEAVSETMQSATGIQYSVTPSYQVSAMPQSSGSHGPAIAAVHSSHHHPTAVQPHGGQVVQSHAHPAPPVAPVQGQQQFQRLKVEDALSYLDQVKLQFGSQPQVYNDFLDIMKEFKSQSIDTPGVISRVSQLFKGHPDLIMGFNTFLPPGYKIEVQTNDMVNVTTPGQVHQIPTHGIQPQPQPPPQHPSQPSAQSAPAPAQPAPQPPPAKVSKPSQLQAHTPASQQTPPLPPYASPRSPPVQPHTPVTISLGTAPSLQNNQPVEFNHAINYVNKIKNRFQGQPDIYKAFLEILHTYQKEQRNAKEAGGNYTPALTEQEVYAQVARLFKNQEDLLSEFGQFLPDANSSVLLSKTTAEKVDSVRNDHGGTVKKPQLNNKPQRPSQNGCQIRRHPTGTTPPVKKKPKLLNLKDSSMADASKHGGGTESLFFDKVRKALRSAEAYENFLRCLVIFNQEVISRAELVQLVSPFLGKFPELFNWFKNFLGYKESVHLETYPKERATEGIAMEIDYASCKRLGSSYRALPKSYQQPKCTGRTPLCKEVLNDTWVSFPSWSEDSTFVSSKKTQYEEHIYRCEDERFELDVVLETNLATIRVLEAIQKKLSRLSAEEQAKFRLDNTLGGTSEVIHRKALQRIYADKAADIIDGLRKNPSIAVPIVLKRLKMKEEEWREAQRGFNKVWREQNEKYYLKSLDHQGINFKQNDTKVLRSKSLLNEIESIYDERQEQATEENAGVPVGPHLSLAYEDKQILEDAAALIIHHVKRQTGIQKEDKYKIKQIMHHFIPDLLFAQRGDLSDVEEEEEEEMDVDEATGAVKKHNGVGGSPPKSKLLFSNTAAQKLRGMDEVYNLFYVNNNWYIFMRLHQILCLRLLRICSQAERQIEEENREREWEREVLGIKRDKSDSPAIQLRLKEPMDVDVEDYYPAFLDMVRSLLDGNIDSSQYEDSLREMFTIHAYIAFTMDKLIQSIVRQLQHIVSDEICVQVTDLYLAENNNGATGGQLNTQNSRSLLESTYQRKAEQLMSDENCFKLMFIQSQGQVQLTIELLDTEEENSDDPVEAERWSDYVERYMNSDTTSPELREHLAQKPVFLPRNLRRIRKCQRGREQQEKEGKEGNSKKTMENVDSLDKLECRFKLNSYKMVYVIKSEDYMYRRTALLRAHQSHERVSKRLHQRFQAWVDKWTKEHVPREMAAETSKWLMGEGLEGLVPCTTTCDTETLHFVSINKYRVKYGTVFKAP
Method in brief: (§1)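 HCT116 cells seeded in six-well plates for 24 h, then exposed 24 h to compound (0.01–10 μM) or DMSO in fresh medium. Lysis in Tris-HCl/NaCl/NP-40/Triton X-100 with protease inhibitor. Bradford-normalised 30 μg protein per lane. Quantitative Western blot used specific HDAC1, HDAC2, HDAC3, LSD1 or Sin3a antibodies with IRDye secondaries. Abundance compared with DMSO, n = 2 replicates.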

[2] = target: T2, E3 ubiquitin-protein ligase Mdm2/Histone deacetylase 2 (Homo sapiens) (UniProt Q00987+Q92769); test: PROTAC activity at MDM2/HDAC2 in human HCT-116 cells assessed as decrease in HDAC2 abundance by measuring remaining activity at 0.05 uM measured after 24 hrs by Western blot analysis (reference value: 100%); method in brief: as §1
T2 sequence (Q00987 whole entry, looked up): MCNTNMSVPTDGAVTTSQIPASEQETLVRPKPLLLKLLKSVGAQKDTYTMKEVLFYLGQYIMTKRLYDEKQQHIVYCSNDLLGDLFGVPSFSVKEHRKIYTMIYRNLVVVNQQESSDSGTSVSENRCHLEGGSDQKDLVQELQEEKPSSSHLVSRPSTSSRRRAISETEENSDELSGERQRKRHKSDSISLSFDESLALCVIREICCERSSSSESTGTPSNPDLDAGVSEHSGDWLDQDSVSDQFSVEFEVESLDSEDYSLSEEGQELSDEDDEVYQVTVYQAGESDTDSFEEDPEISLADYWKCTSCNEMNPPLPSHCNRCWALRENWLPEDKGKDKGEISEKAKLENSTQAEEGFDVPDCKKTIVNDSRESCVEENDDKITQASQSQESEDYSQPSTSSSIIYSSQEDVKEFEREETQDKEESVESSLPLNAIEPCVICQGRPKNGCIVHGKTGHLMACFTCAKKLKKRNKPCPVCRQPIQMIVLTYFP
T2 sequence (Q92769 whole entry, looked up): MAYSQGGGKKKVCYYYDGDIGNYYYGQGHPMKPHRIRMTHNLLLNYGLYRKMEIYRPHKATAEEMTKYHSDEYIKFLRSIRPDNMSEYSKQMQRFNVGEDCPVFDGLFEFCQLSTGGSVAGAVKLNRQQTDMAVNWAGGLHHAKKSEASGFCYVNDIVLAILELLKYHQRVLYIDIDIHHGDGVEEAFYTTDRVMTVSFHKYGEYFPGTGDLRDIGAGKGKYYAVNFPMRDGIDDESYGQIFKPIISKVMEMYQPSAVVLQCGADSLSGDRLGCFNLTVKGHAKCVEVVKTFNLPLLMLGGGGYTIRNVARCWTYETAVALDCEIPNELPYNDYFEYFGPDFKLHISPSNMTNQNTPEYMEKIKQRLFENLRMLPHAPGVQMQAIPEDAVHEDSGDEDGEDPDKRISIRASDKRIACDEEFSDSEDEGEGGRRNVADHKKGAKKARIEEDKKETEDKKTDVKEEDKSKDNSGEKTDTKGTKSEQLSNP

[3] = target: T1, Paired amphipathic helix protein Sin3a (Homo sapiens); test: Induction of SIN3A degradation in human HCT-116 cells assessed as reduction in SIN3A abundance by measuring remaining activity at 5 uM measured after 24 hrs by Western blot analysis (reference value: 100%); method in brief: as §1
[4] = target: T3, E3 ubiquitin-protein ligase Mdm2/Histone deacetylase 3 (Homo sapiens) (UniProt Q00987+O15379); test: PROTAC activity at MDM2/HDAC3 in human HCT-116 cells assessed as reduction in HDAC3 abundance by measuring remaining activity at 0.1 uM measured after 24 hrs by Western blot analysis (reference value: 100%)
T3 sequence (O15379 whole entry, looked up): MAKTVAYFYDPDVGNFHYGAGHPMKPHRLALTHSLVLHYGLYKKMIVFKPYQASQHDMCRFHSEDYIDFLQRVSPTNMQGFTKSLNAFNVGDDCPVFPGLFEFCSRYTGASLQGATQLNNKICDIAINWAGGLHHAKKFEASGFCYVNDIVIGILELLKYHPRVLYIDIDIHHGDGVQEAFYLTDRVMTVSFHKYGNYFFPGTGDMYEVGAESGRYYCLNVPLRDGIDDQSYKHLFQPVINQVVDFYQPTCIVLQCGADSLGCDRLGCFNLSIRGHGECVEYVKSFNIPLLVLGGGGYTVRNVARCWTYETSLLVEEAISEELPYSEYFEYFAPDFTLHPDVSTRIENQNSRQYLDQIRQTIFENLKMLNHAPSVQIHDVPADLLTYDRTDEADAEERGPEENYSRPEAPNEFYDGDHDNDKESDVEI
T3 sequence (Q00987 whole entry, looked up): as the sequence (Q00987 whole entry, looked up) above
Method in brief: (§2)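 HCT116 cells in DMEM with 10% FBS and glutamine/penicillin/streptomycin at 37 °C, 5% CO2. Seeded 4 × 10^5 cells/well, after 24 h treated 24 h with DMSO or compound in fresh medium. Lysed in Tris-HCl/NaCl/NP-40/Triton X-100 buffer with protease inhibitor, Bradford-quantified, 30 μg protein per lane. Quantitative Western blot with specific HDAC1/2/3 antibodies, IRDye secondaries, infrared imaging, versus DMSO. n = 2 replicates.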

[5] = target: T2, E3 ubiquitin-protein ligase Mdm2/Histone deacetylase 2 (Homo sapiens); test: PROTAC activity at MDM2/HDAC2 in human HCT-116 cells assessed as decrease in HDAC2 abundance by measuring remaining activity at 0.025 uM measured after 24 hrs by Western blot analysis (reference value: 100%); method in brief: as §1
[6] = target: T1, Paired amphipathic helix protein Sin3a (Homo sapiens); test: Induction of SIN3A degradation in human HCT-116 cells assessed as reduction in SIN3A abundance by measuring remaining activity at 10 uM measured after 24 hrs by Western blot analysis (reference value: 100%); method in brief: as §1
[7] = target: T3, E3 ubiquitin-protein ligase Mdm2/Histone deacetylase 3 (Homo sapiens); test: PROTAC activity at MDM2/HDAC3 in human HCT-116 cells assessed as induction of HDAC3 degradation at 0.01 to 10 uM by Western blot analysis; conditions: dose 0.01-10 µM
[8] = target: T3, E3 ubiquitin-protein ligase Mdm2/Histone deacetylase 3 (Homo sapiens); test: PROTAC activity at MDM2/HDAC3 in human HCT-116 cells assessed as reduction in HDAC3 abundance by measuring remaining activity at 2.5 uM measured after 24 hrs by Western blot analysis; method in brief: as §2
[9] = target: T1, Paired amphipathic helix protein Sin3a (Homo sapiens); test: Induction of SIN3A degradation in human HCT-116 cells assessed as reduction in SIN3A abundance by measuring remaining activity at 0.5 uM measured after 24 hrs by Western blot analysis (reference value: 100%); method in brief: as §1
[10] = target: T3, E3 ubiquitin-protein ligase Mdm2/Histone deacetylase 3 (Homo sapiens); test: PROTAC activity at MDM2/HDAC3 in human HCT-116 cells assessed as reduction in HDAC3 abundance by measuring remaining activity at 1 uM measured after 24 hrs by Western blot analysis (reference value: 100%); method in brief: as §2
[11] = target: Lysine-specific histone demethylase 1A (Homo sapiens) (UniProt O60341); test: Induction of LSD1 degradation in human HCT-116 cells assessed as reduction in LSD1 abundance by measuring remaining activity at 0.025 uM measured after 24 hrs by Western blot analysis (reference value: 100%); method in brief: as §1
[12] = target: T1, Paired amphipathic helix protein Sin3a (Homo sapiens); test: Induction of SIN3A degradation in human HCT-116 cells assessed as reduction in SIN3A abundance by measuring remaining activity at 0.01 uM measured after 24 hrs by Western blot analysis (reference value: 100%); method in brief: as §1

## COc1cc(C(=O)NCCOCCOCCOCCOCCC(=O)Nc2ccc(C(=O)Nc3ccccc3N)cc2)ccc1NC(=O)[C@@H]1N[C@@H](CC(C)(C)C)[C@](C#N)(c2ccc(Cl)cc2F)[C@H]1c1cccc(Cl)c1F
[1]
  Activity: 57%
[2]
  Activity: 90%
[3]
  Activity: 53%
[4]
  Activity: 103%
[5]
  Activity: 96%
[6]
  Activity: 45%
[7]
  Activity: inactive
[8]
  Activity: 112%
[9]
  Activity: 79%
[10]
  Activity: 104%
[11]
  Activity: 102%
[12]
  Activity: 104%

From ChEMBL document CHEMBL5357024, “MDM2 Antagonist Idasanutlin Reduces HDAC1/2 Abundance and Corepressor Partners but Not HDAC3” (ACS Med Chem Lett, 2024)
